Source: ChEMBL document CHEMBL2021927, “Synthesis and evaluation of the cytotoxicities of tetraindoles: observation that the 5-hydroxy tetraindole (SK228) induces G₂ arrest and apoptosis in human breast cancer cells” (J Med Chem, 2012)
Active and inactive are the calls of the source. No cut-off for these calls is given here.

Assays:
MDA-MB-468 [1] = test: Selectivity ratio of IC50 for human MT10 cells to IC50 for human MDA-MB-468 cells
Procedure, shortened: (§1)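 Ratio of the IC50 in normal M10 cells to the IC50 in each cancer line. […] The paper reports the fold difference as the normal-cell to tumour-cell IC50 ratio.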

SW480 [2] = test: Selectivity ratio of IC50 for human MT10 cells to IC50 for human SW480 cells; procedure, shortened: as §1
MDA-MB-231 [3] = test: Induction of apoptosis in human MDA-MB-231 cells assessed as increase in early apoptotic cells at 0.4 uM by annexinV propidium iodide staining-based flow cytometric analysis; format: functional, cell-based; conditions: TDE = time-dependent effect
Procedure, shortened: (§2)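 MDA-MB-231 cells treated with 0.4 μM, washed twice in PBS and stained with annexin V-FITC/propidium iodide. Populations scored as viable (both negative), early apoptotic (annexin V positive, PI negative) or late apoptotic/dead (both positive).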

MDA-MB-468 [4] = test: Selectivity ratio of IC50 for human Detroit 551 cells to IC50 for human MDA-MB-468 cells
MDA-MB-231 [5] = test: Antiproliferative activity against human MDA-MB-231 cells assessed as decrease in cell count after 72 hrs by trypan blue dye exclusion assay; format: functional, cell-based
Procedure, shortened: (§3)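 MDA-MB-231 cells seeded at 2 × 10^5 per well in 6-well plates, treated 24 h later in triplicate with compound (0.1–0.8 μM) or DMSO vehicle in 10% FBS DMEM/F12. Cells harvested by trypsinization at 24, 48 and 72 h, stained with 0.4% trypan blue and counted on a hemocytometer; three independent experiments.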

Detroit 551 [6] = test: Growth inhibition of human Detroit 551 cells after 48 hrs by MTT assay; format: cell-based; conditions: Detroit 551, 48 h
MDA-MB-231 [7] = test: Induction of apoptosis in human MDA-MB-231 cells assessed as increase in late apoptotic cells at 0.4 uM by annexinV propidium iodide staining-based flow cytometric analysis; format: functional, cell-based; conditions: TDE = time-dependent effect; procedure, shortened: as §2
MDA-MB-231 [8] = test: Induction of apoptosis in human MDA-MB-231 cells assessed as bak protein level after 48 hrs by Western blot analysis; format: functional, cell-based
Procedure, shortened: (§4)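 MDA-MB-231 cells treated with 0.2, 0.4 or 0.8 μM for 24 and 48 h. Attached and floating cells were lysed in RIPA-type buffer with protease inhibitors, and protein was quantified by BCA. Equal protein was run on 10%/15% SDS-PAGE and transferred to nitrocellulose. Blots were probed 1 h at room temperature for phospho-cdc2, cyclin B1, caspase-3, bak/bcl-2 or actin loading control, with HRP secondary and ECL detection.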

MCF7 [9] = test: Ratio of IC50 for 3,3'-diindolylmethane to compound for human MCF7 cells after 48 hrs by MTT assay; format: functional
[10] = Selectivity ratio of IC50 for human MT10 cells to IC50 for human SW620 cells; format: ADME, cell-based, SW-620; conditions: MT10 cells and SW620 cells; procedure, shortened: as §1
MCF7 [11] = test: Ratio of IC50 for cyclic tetramer to compound for human MCF7 cells after 48 hrs by MTT assay; format: functional
Detroit 551 [12] = test: Selectivity ratio of IC50 for human Detroit 551 cells to IC50 for human SW620 cells
MDA-MB-231 [13] = test: Induction of apoptosis in human MDA-MB-231 cells assessed as caspase 3 cleavage after 24 to 48 hrs by Western blot analysis; format: functional, cell-based; procedure, shortened: as §4
MCF7 [14] = test: Selectivity ratio of IC50 for human MT10 cells to IC50 for human MCF7 cells; procedure, shortened: as §1
MDA-MB-231 [15] = test: Cell cycle arrest in human MDA-MB-231 cells at accumulation at G2/M phase at 0.8 uM after 24 hrs by propidium iodide staining-based flow cytometric analysis (reference value: 30%); format: functional
MDA-MB-231 [16] = test: Cell cycle arrest in human MDA-MB-231 cells at accumulation at G1 phase at 0.8 uM after 24 hrs by propidium iodide staining-based flow cytometric analysis (reference value: 48%); format: functional
MDA-MB-231 [17] = test: Selectivity ratio of IC50 for human MT10 cells to IC50 for human MDA-MB-231 cells; procedure, shortened: as §1
MDA-MB-231 [18] = test: Cell cycle arrest in human MDA-MB-231 cells at accumulation at subG1 phase at 0.8 uM after 48 hrs by propidium iodide staining-based flow cytometric analysis (reference value: 3%); format: functional
MDA-MB-231 [19] = test: Decrease in cyclin B1 expression in human MDA-MB-231 cells at 0.8 uM after 48 hrs by Western blot analysis; format: functional, cell-based; procedure, shortened: as §4
[20] = Growth inhibition of human Detroit 551 cells at 20 uM after 48 hrs by MTT assay; format: cell-based; conditions: read-out: GI
Procedure, shortened: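 MTT viability assay with 48 h exposure at a single 20 μM concentration. Result given as percent inhibition of cell growth; n = 3.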

MDA-MB-231 [21] = test: Cell cycle arrest in human MDA-MB-231 cells at accumulation at G1 phase at 0.8 uM after 48 hrs by propidium iodide staining-based flow cytometric analysis (reference value: 45%); format: functional
MDA-MB-361 [22] = test: Selectivity ratio of IC50 for human MT10 cells to IC50 for human MDA-MB-361 cells; procedure, shortened: as §1
MDA-MB-231 [23] = test: Increase in cdc2 phosphorylation at Tyr15 expression in human MDA-MB-231 cells after 24 hrs by Western blot analysis; format: functional, cell-based; procedure, shortened: as §4
MDA-MB-231 [24] = test: Induction of apoptosis in human MDA-MB-231 cells assessed as DNA ladder formation at 0.4 to 1.6 uM after 48 hrs by agarose gel electrophoretic analysis; format: functional, cell-based
Procedure, shortened: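 MDA-MB-231 cells seeded at 1 × 10^6 per dish, treated 24 h later with 0, 0.4, 0.8, 1.2 or 1.6 μM or DMSO for 48 h at 37 °C, 5% CO2. Cells lysed in TE buffer with 0.25% NP40 (pH 7.5). Lysate digested with RNase A then proteinase K, each 1 h at 37 °C. DNA resolved on 1.8% agarose gel.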

MDA-MB-231 [25] = test: Growth inhibition of human MDA-MB-231 cells after 48 hrs by MTT assay; format: functional, cell-based
MDA-MB-231 [26] = test: Induction of apoptosis in human MDA-MB-231 cells assessed as PARP cleavage after 24 to 48 hrs by Western blot analysis; format: functional, cell-based
MDA-MB-231 [27] = test: Cell cycle arrest in human MDA-MB-231 cells at accumulation at G2/M phase at 0.8 uM after 48 hrs by propidium iodide staining-based flow cytometric analysis (reference value: 32%); format: functional
Detroit 551 [28] = test: Selectivity ratio of IC50 for human Detroit 551 cells to IC50 for human U87MG cells
[29] = Growth inhibition of human U87MG cells after 48 hrs by MTT assay; format: functional, cell-based, U-87MG ATCC; conditions: U-87 MG
SW48 = test: Selectivity ratio of IC50 for human Detroit 551 cells to IC50 for human SW48 cells
MDA-MB-231 [30] = test: Induction of apoptosis in human MDA-MB-231 cells assessed as bcl-2 protein level after 24 to 48 hrs by Western blot analysis; format: functional, cell-based; procedure, shortened: as §4
SW480 [31] = test: Selectivity ratio of IC50 for human Detroit 551 cells to IC50 for human SW480 cells
MDA-MB-231 [32] = test: Antiproliferative activity against human MDA-MB-231 cells assessed as decrease in cell count at 0.1 to 0.8 uM by trypan blue dye exclusion assay; format: functional, cell-based; conditions: TDE = time-dependent effect; procedure, shortened: as §3
MDA-MB-231 [33] = test: Increase in cyclin B1 expression in human MDA-MB-231 cells after 24 hrs by Western blot analysis; format: functional, cell-based; procedure, shortened: as §4
MDA-MB-361 [34] = test: Growth inhibition of human MDA-MB-361 cells after 48 hrs by MTT assay; format: functional, cell-based; conditions: MDA-MB-361, 48 h

- IC50 (MDA-MB-231 [25]; MDA-MB-231, 48 h): 450 nM
- IC50 (MDA-MB-361 [34]): 2070 nM
Structure (SMILES): Oc1ccc2[nH]cc(C(c3ccc(C(c4c[nH]c5ccc(O)cc45)c4c[nH]c5ccc(O)cc45)cc3)c3c[nH]c4ccc(O)cc34)c2c1
- Ratio IC50 (MDA-MB-468 [1]): 7
- Ratio IC50 (SW480 [2]): 15.7
- Activity (MDA-MB-231 [3]): tde
- Ratio IC50 (MDA-MB-468 [4]): > 24
- Activity (MDA-MB-231 [5]): Dose-dependent effect
- IC50 (Detroit 551 [6]): > 20000 nM
- Activity (MDA-MB-231 [7]): tde
- Activity (MDA-MB-231 [8]): Active
- Ratio IC50 (MCF7 [9]): 57
- selectivity ratio [10]: 5.9
- Ratio IC50 (MCF7 [11]): 2
- Ratio IC50 (Detroit 551 [12]): > 20
- Activity (MDA-MB-231 [13]): Dose-dependent effect
- Ratio IC50 (MCF7 [14]): 6.6
- Activity (MDA-MB-231 [15]): 40%
- Activity (MDA-MB-231 [16]): 31%
- Ratio IC50 (MDA-MB-231 [17]): 12.9
- Activity (MDA-MB-231 [18]): 21%
- Activity (MDA-MB-231 [19]): Active
- inhibition at 48 h, 20 µM [20]: 47%
- Activity (MDA-MB-231 [21]): 25%
- Ratio IC50 (MDA-MB-361 [22]): 2.8
- Activity (MDA-MB-231 [23]): Dose-dependent effect
- Activity (MDA-MB-231 [24]): Active
- inhibition (MDA-MB-231 [25]): Dose-dependent effect
- Activity (MDA-MB-231 [26]): Dose-dependent effect
- Activity (MDA-MB-231 [27]): 34%
- Ratio IC50 (Detroit 551 [28]): > 7.3
- IC50 [29]: 2730 nM
- Ratio IC50 (SW48): > 22.7
- Activity (MDA-MB-231 [30]): Dose-dependent effect
- Ratio IC50 (SW480 [31]): > 54
- Activity (MDA-MB-231 [32]): tde
- Activity (MDA-MB-231 [33]): Dose-dependent effect
